Hits are enriched below; roughly 5.1% of the tested compounds scored in any of these assays.
NF-kB neuron act: compounds increasing NF-kB expression in human neuronal cells; NF-kB reporter expression; hits give high values; fold change at 12.5 µM; 190,000 tested, 1.6% active; AID 1239; in the data active = fold change above about 3.3
STAT1 act: STAT1 signaling activation; NIH 3T3 STAT1-luciferase reporter, IFN-gamma, luminescence; 100% = IFN-gamma alone, no compound; activation (% of control), % at 5.5 µM; 200,000 tested, 2.6% active;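 active = activation above the screen-wide mean activation plus 3 SD, cut at about 130% in these data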;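 note: raw ratio to IFN-gamma control signal so 100% means no change and 0% no light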
APP 5'UTR act: activates APP 5'UTR luciferase reporter. SH-SY5Y APP 5'UTR luciferase reporter, luminescence; zero percent = DMSO vehicle wells. activation, % at 2 µM. 190,000 tested, 1% active. AID 1276;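 active = activation above a set limit, based on mean plus 3 SD of controls, cut at about 140% in these data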
STAT1 blocker: reduces IFN-gamma driven STAT1 reporter signal | NIH 3T3 STAT1-luciferase reporter, luminescence | inhibition, % at 5.5 µM | 200,000 tested, 0.35% active | AID 920;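 active = inhibition above a set limit, the mean inhibition across all tested compounds plus 3 SD, cut at about 34% in these data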;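 note: 0% = IFN-gamma with DMSO and 100% = IFN-gamma with 300 µM nifuroxazide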
STAT3 act: increases IL-6 driven STAT3 reporter signal. 190,000 tested, 0.91% active. U3A cells, IL-6 STAT3-luciferase reporter, luminescence; 100% = signal with IL-6 EC80 alone. activation (% of control), % at 5.6 µM;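 active = activation above the screen-wide mean of compound activation plus 3 SD, cut at about 130% in these data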;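 note: 0% = background luminescence of wells with medium and substrate only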
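Material: STAT3-luciferase reporter U3A cells. Controls: IL-6-treated wells, 100% activation. Read-out: % activation versus median of IL-6-stimulated wells. Probe or stimulus: IL-6 stimulus at 33 ng/mL final. Timing: compound 1 h, then IL-6 6 h at 37 °C. Signal: reporter luminescence signal.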
STAT3 blocker: inhibitors of IL-6 induced STAT3 signaling; U3A cells, IL-6 STAT3-luciferase reporter, luminescence; host cell line lacks STAT1; inhibition, % at 5.5 µM; 190,000 tested, 0.89% active; AID 862;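 active = inhibition above the mean inhibition across all screened compounds plus 3 SD, cut at about 44% in these data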;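 note: 0% = DMSO only wells and 100% = 100 µM nifuroxazide control wells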
* = called active by the depositor; . = no result given.

SMILES	NF-kB neuron act	STAT1 act	APP 5'UTR act	STAT1 blocker	STAT3 act	STAT3 blocker
COc1cc(NC(=O)c2cc3ccccc3o2)c(OC)cc1Cl	1.1	99	-15	1	154*	-57
COc1ccccc1-c1cc(C(=O)Nc2cccnc2)no1	2.8	131*	-96	-34	112	-7
O=C(Nc1ccc([N+](=O)[O-])cc1)c1ccccc1F	2.5	138*	62	-43	90	14
O=C(NC(=S)Nc1cc(-c2nc3ccccc3[nH]2)ccc1Cl)c1ccc2c(c1)OCO2	2.2	144*	-7	-49	113	-9
CN1CCN(C(=O)CN(c2cc(C(F)(F)F)ccc2Cl)S(C)(=O)=O)CC1	0.83	93	22	8	96	5
CCCN1CCN(S(=O)(=O)c2ccc(OC)c(Br)c2)CC1	1.3	110	-5	-11	96	8
Cc1ccc(SCc2cc(=O)[nH]c(Nc3nc(C)c4cccc(C)c4n3)n2)cc1	0.73	95	5	6	90	15
O=C(Nc1ccc(Cl)cc1)OCc1cn(-c2ccc(Cl)cc2)nn1	1.4	109	.	-10	100	6
N/C(=N\OC(=O)c1ccc2c(c1)OCO2)c1ccc([N+](=O)[O-])cc1	1.7	129*	49	-34	101	3
CCOC(=O)c1c(NC(=O)CSc2c[nH]c3ccccc23)sc2c1CCC2	4*	97	-14	3	107	-8
O=C(O)c1ccccc1CSc1nc2ccccc2o1	1.8	140*	29	-44	115	-13
O=C(Nc1ccc([N+](=O)[O-])cc1)c1cc(-c2ccccn2)nc2c(Cl)cccc12	1.2	95	0	5	100	6
O=c1c2[nH]c3ccccc3c2ncn1CCC1=CCCCC1	1.3	118	35	-20	99	4
CCn1c(C)nc2cc(C(=O)OC)ccc21	1.3	110	2	-11	110	-5
Cn1c(C(=O)NCc2ccccn2)cc2c(=O)n3ccccc3nc21	1.9	133*	17	-37	91	14
CCCSc1nc(C)c2cc(C)cc(C)c2n1	0.98	89	-3	12	98	0
O=C(CCc1nnc(CCCc2ccccc2)o1)NCCN1CCOC1=O	1.4	100	-14	-2	102	0
O=C(CCCc1cccs1)Nc1ccc2c(c1)OCO2	4.2*	134*	162*	-37	102	3
CNC(=O)c1ccc(-c2ccc(OC)cc2)s1	4.6*	138*	99	-42	88	17
Cc1ccc(-n2cc(C(=O)c3ccc(F)cc3)nn2)cc1Cl	3.1	139*	72	-44	115	-9
CCC(=O)N/N=c1/sc2ccccc2n1C	1.1	102	-4	-3	107	-4
Cc1cc(C(=O)Nc2nc(C)c(C(=O)N(C)C)s2)ccc1[N+](=O)[O-]	1.1	150*	104	-50	78	25
CCC(C)(C)NC(=O)C1CCN(c2nc(OC)nc(OC)n2)CC1	1.3	95	10	3	101	8
Cc1cccc(NS(=O)(=O)c2c(C)noc2C)c1	1.1	99	-8	-1	92	12
O=C1C(c2ccncc2)N(CCC2=CCCCC2)C(=O)CN1C1CCCCC1 (configuration not stated)	1.2	103	3	-3	99	6
SMILES	NF-kB neuron act	STAT1 act	APP 5'UTR act	STAT1 blocker	STAT3 act	STAT3 blocker
c1ccc(-c2noc(-c3ccccc3-c3ccccc3)n2)cc1	1.4	96	-14	5	89	18
CCN(Cc1ccncc1)C(=O)CC1C(=O)NCCN1Cc1ccc(F)c(F)c1 (configuration not stated)	2.1	97	5	2	95	10
CCOc1ccc(OCc2cccc(C(=O)N/N=C/c3cccnc3)c2)cc1	1.9	45	20	62*	19	96*
Cc1cc(/C=C2/SC(=S)N(c3ccc([N+](=O)[O-])cc3)C2=O)c(C)n1-c1cccnc1	0.43	96	-13	4	102	2
COc1ccc(-c2noc(COc3ccc4c(c3)OCO4)n2)cc1	1.3	105	-11	-2	102	2
CC(C)n1cc(/C=C2\NC(=O)N(c3cccc(Cl)c3)C2=O)c2ccccc21	1.1	96	-5	4	105	-2
Cc1ccc(NC(=O)c2oc3ccccc3c2NC(=O)C2CCCO2)cc1C (configuration not stated)	.	127	176*	-32	99	6
O=C1c2ccsc2SCCN1Cc1c(Cl)cccc1Cl	1.2	104	-5	-4	94	9
Cc1ccc(C(=O)NCCc2cccs2)cc1	1.8	45	83	58*	36	81*
CC(=O)c1cccc(NC(=O)NNC(=O)CCC(=O)Nc2ccc(C)c(C)c2)c1	0.94	104	-7	-5	98	13
CCOC(=O)c1sc(NC(=O)c2ccccc2OC)nc1C	8*	146*	153*	-51	74	39
COc1cc(CNc2ccc(N3CCCC3)cc2)ccc1OCc1ccccc1	1.1	121	84	-24	134*	-31
O=S(=O)(c1ccc(NC(=S)N/N=C/c2c3ccccc3cc3ccccc23)cc1)N1CCOCC1	.	110	22	-11	106	0
O=C(NCCc1ccccc1)Nc1ccc2c(c1)OCO2	4.3*	140*	115	-48	112	-10
CC(=O)Nc1sc2c(c1C#N)CCCCC2	1.4	105	9	-5	99	4
COc1cccc(Nc2nc3ccc(OC)cc3s2)c1	4.7*	129*	195*	-33	98	3
COc1ccc(C(=O)Nc2cc(C)on2)cc1	3.1	122	92	-22	83	26
CCOc1ccccc1C(=O)Nc1cc(Cl)ccc1O	0.82	92	1	2	115	-16
COc1cc2c(C)nc3c(cnn3-c3ccccc3)c2cc1OC	.	144*	79	-47	101	6
O=c1cc(-c2ccccc2)[nH]c2ccccc12	2.5	108	-93	-9	124	-22
N/C(=N\OC(=O)c1cccc(Br)c1)c1ccncc1	.	127	39	-29	94	13
C=CCNc1nc(Nc2ccccc2F)nc(OCC)n1	2.7	142*	61	-49	113	-8
O=C(c1ccccc1)N1CCc2ccccc21	1	95	-6	6	95	7
Cc1onc(-c2ccccc2Cl)c1-c1nc(-c2ccncc2)no1	0.89	110	-5	-11	101	2
COc1ccc(C(=O)Nc2cc(C(=O)NCCc3ccccc3)ccc2Cl)cc1	1.1	107	31	-8	108	-9
CSc1nc2ccc(S(=O)(=O)N3CCCCC3)cc2s1	1	91	-6	10	102	4
CCN1CCCC1CNC(=O)c1cc2c(-c3cccc(OC)c3)nn(C)c2s1 (configuration not stated)	0.83	82	6	18	96	8
